Reference: ChEMBL document CHEMBL4257504, “Tricyclic xanthine derivatives containing a basic substituent: adenosine receptor affinity and drug-related properties” (Medchemcomm, 2018)
Converted amounts (≈) assume the structure as drawn.

How the values were obtained:
[1] = biological target: T1, Adenosine receptor A1 (Rattus norvegicus, UniProt P25099); experiment: Displacement of [3H]CCPA from adenosine A1 receptor in rat brain cortical membranes; format: cell membranes
T1 sequence (P25099 whole entry): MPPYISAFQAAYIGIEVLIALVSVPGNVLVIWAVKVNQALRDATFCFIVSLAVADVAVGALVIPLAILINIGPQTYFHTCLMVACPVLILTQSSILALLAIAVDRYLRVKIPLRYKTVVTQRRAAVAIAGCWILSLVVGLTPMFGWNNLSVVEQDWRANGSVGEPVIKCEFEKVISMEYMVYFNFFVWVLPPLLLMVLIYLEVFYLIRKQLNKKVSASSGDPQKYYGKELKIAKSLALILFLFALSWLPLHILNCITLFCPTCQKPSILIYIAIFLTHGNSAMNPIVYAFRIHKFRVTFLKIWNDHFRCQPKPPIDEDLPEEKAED
Summary of the method: (§1)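 Membrane radioligand binding: A1 in rat brain cortical membranes and A2A in rat brain striatal membranes, with human A1 and A2A in recombinant CHO cell membranes. Radioligands are [3H]CCPA for A1 and [3H]MSX-2 for A2A. Full concentration-inhibition curves use six to ten concentrations spanning three orders of magnitude, with at least three independent experiments.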

[2] = biological target: Adenosine receptor A2a (Rattus norvegicus, UniProt P30543); experiment: Displacement of [3H]MSX-2 from adenosine A2A receptor in rat brain striatal membranes; format: cell membranes, Striatum, Membrane; summary of the method: as §1
Adenosine receptor A2a, sequence (P30543 whole entry): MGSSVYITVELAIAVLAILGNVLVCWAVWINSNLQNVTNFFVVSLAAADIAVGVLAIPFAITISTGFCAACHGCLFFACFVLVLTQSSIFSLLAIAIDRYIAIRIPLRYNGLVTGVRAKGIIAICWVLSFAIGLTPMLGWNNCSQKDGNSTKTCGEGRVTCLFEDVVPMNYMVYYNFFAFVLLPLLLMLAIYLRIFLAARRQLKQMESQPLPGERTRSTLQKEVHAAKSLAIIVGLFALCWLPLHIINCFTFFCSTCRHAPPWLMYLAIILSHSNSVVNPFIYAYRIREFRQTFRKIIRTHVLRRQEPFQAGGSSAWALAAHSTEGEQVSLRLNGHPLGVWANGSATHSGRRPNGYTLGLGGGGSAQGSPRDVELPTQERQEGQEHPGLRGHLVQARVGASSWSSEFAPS

[3] = biological target: T2, Adenosine receptor A3 (Homo sapiens, UniProt P0DMS8); experiment: Displacement of [3H]PSB-11 from human adenosine A3 receptor expressed in CHO cell membranes
T2 sequence (P0DMS8 whole entry): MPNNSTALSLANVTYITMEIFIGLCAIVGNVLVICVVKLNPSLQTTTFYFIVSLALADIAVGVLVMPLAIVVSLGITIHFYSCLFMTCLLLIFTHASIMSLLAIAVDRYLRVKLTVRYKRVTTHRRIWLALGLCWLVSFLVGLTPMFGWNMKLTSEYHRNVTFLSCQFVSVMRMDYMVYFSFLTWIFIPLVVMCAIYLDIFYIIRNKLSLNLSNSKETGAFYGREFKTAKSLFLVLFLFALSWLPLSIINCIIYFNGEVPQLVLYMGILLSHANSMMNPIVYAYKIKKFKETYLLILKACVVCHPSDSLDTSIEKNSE
Summary of the method: (§2)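 Membranes from CHO cells recombinantly expressing human A2B or A3 receptor. Radioligands are [3H]PSB-603 for A2B and [3H]PSB-11 for A3. Competition curves use six to ten test-compound concentrations spanning three orders of magnitude, with at least three independent experiments.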

[4] = biological target: Cytochrome P450 3A4 (Homo sapiens, UniProt P08684); experiment: Inhibition of recombinant human CYP3A4 by bioluminescence method; format: ADME
Cytochrome P450 3A4, sequence (P08684 whole entry): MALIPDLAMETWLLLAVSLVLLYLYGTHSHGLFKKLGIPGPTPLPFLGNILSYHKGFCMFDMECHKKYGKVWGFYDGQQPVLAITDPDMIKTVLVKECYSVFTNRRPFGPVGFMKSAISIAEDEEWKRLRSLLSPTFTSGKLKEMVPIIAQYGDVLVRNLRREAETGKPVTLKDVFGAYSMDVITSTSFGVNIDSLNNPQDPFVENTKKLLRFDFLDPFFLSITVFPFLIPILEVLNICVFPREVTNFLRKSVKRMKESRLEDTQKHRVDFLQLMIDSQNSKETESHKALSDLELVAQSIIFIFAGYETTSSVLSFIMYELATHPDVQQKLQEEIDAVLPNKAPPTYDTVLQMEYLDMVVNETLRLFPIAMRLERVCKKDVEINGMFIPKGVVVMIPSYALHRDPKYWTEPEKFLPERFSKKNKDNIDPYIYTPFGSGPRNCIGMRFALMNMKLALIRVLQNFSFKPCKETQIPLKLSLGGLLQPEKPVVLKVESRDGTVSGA

[5] = tested on: HEK293; experiment: Cytotoxicity against HEK293 cells assessed as decrease in cell viability after 48 hrs by formazan dye-based EZ4U assay; details: Homo sapiens, HEK293, 48 h
Summary of the method: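 HEK-293 cells are seeded at 1 × 10^4 per well and grown 24 h to 60% confluence. Compounds (25 mM DMSO stocks) are diluted into medium at final 0.1–250 μM, with DMSO ≤1%, and left 48 h.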

[6] = Metabolic stability in human liver microsomes at 50 uM preincubated for 5 mins followed by addition of NADPH regenerating system and measured after 120 mins by UPLC/MS analysis; format: ADME, microsome; details: 2 h
Summary of the method: (§3)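 Incubations use pooled human (adult male and female) or rat liver microsomes at 1 mg/ml in 0.1 M Tris-HCl pH 7.4 with compound at 50 μM. After 5 min preincubation at 37 °C, an NADPH regenerating system is added to start the reaction. Cold methanol stops it at 120 min; samples are centrifuged and the supernatant analysed by UPLC/MS.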

[7] = Metabolic stability in rat liver microsomes at 50 uM preincubated for 5 mins followed by addition of NADPH regenerating system and measured after 120 mins by UPLC/MS analysis; format: ADME, microsome; details: 2 h; summary of the method: as §3
[8] = biological target: T3, Adenosine receptor A2b (Homo sapiens, UniProt P29275); experiment: Displacement of [3H]PSB-603 from human adenosine A2B receptor expressed in CHO cell membranes
T3 sequence (P29275 whole entry): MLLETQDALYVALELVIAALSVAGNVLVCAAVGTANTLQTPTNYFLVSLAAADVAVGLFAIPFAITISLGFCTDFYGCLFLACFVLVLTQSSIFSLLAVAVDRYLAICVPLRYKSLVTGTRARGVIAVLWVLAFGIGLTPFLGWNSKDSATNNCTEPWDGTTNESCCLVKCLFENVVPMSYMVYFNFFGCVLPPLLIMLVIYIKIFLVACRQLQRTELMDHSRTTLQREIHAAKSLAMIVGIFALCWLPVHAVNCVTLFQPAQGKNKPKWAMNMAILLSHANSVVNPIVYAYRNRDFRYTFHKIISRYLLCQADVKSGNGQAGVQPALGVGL

[9] = biological target: T2, Adenosine receptor A3; experiment: Binding affinity to human adenosine A3 receptor by radioligand displacement assay
Summary of the method: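 Membranes from CHO cells recombinantly expressing human A2B or A3 receptor. Competition curves use six to ten test-compound concentrations spanning three orders of magnitude, with at least three independent experiments.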

[10] = (§4) Drug level in human liver microsomes treated with 2-(4-(2-(1,3-Dibutyl-2,4-dioxo-1,2,3,4,7,8-hexahydropyrimido[2,1-f]purin-9(6H)-yl)ethyl)phenoxy)-N-(3-(diethylamino)propyl)-acetamide at 50 uM preincubated for 5 mins followed by addition of NADPH regenerating system and measured after 120 mins by UPLC/MS analysis; format: ADME, microsome; details: 2 h; summary of the method: as §3
[11] = as §4, with “rat” for “human”; format: ADME, microsome; details: 2 h; summary of the method: as §3
[12] = biological target: T3, Adenosine receptor A2b; experiment: […] from human adenosine A2B receptor expressed in CHO cell membranes; details: in the assay text read “[3H]PSB-603” for “[3H]PSB-602”; summary of the method: as §2
[13] = Solubility of compound in water after over night incubation by UV spectroscopic method; format: physicochemical
Summary of the method: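 Compound (10 mg, basic form) is suspended in 2 mL water, boiled 5 min, left overnight at 20 °C and filtered. The filtrate is diluted 10–80-fold in MeOH and read by UV in 90% MeOH/H2O. Concentration comes from seven-point standard curves (10^-3 to 10^-1 mg/mL) by linear regression, multiplied by the dilution factor.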

CCCCn1c(=O)c2c(nc3n2CCCN3CCc2ccc(OCC(=O)NCCN3CCCC3)cc2)n(CCCC)c1=O
Ki [1]: 36.6 nM
Ki [2]: 455 nM
Ki [3]: 204 nM
inhibition (INH) ([4]; human, recombinant enzyme): Not Active
IC50 [5]: 23400 nM
Stability [6]: Stable
Stability [7]: Stable
Ki [8]: 66.3 nM

CCCn1c(=O)c2[nH]c(C34CC5CC(CC3C5)C4)nc2n(CCC)c1=O [ROLOFYLLINE]
Ki [9]: 4390 nM

CCCCn1c(=O)c2c(nc3n2CCCN3CCc2ccc(OCC(=O)NCCC(=O)O)cc2)n(CCCC)c1=O
Drug metabolism [10]: Metabolite_Detected
Drug metabolism [11]: Metabolite_Detected

CCCCn1c(=O)c2c(nc3n2CCCN3CCc2ccc(OCC(=O)NCCCN(CC)CC)cc2)n(CCCC)c1=O
Ki [1]: 24.8 nM
Ki [2]: 318 nM
Ki [12]: 126 nM
Ki [3]: 248 nM
solubility [13]: 632 µM (≈ 385 µg/mL)
IC50 [4]: 230 nM
IC50 [5]: 27300 nM
